This note sets out measurements from ChEMBL document CHEMBL4480385, “Design, synthesis and molecular docking studies of novel N-arylsulfonyl-benzimidazoles with anti Trypanosoma cruzi activity” (Eur J Med Chem, 2019).

The structures appear in SMILES notation.

The subject of series [1] is Trypanosoma cruzi. Kind of series: Anti-trypanosomal activity against Trypanosoma cruzi IRHOD/CO/2008/SN3 epimastigotes after 72 hrs by Neubauer hemocytometric method. It is filed as functional, organism-based. Conditions: IRHOD/CO/2008/SN3, 72 h.
For the next series, the system named is Vero. Kind of series: Cytotoxicity against African green monkey Vero cells after 72 hrs by propidium iodide/fluorescein diacetate staining based flow cytometry. The series is classed as cell-based. Conditions: Chlorocebus sabaeus.
Series [2] can be described thus: Selectivity index, ratio of IC50 for African green monkey Vero cells to IC50 for Trypanosoma cruzi IRHOD/CO/2008/SN3 epimastigotes. It is filed as toxicity. The note with it: read-out: Ratio IC50.
The test system of series [3] is Trypanosoma cruzi. Kind of series: Potency index, ratio benznidazole IC50 to test compound IC50 for anti-trypanosomal activity against Trypanosoma cruzi IRHOD/CO/2008/SN3 epimastigotes. It is filed as functional. The method in brief: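 Epimastigotes of the SN3 strain were grown in TLM with 10% inactivated FBS at 28 °C in air. Compounds or benznidazole, dissolved in PEG:EtOH (7:3), were added at final levels of 1, 10, 25 and 50 and left for 72 h. Parasites were counted by haemocytometer. IC50 for 50% growth inhibition was fitted by PROBIT, and values are the mean of three experiments.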

Series [4] in a line: Inhibition of Trypanosoma cruzi apoenzyme form of PFK.
Series [5] deals with Trypanosoma cruzi. The series can be described thus: Anti-trypanosomal activity against Trypanosoma cruzi IRHOD/CO/2008/SN3 amastigotes infected in African green monkey Vero cells after 72 hrs by Giemsa-staining based microscopic analysis. Conditions: IRHOD/CO/2008/SN3, Vero. The series is classed as functional, organism-based.
Series [6] can be described thus: Selectivity index, ratio of IC50 for African green monkey Vero cells to IC50 for Trypanosoma cruzi IRHOD/CO/2008/SN3 amastigotes infected in African green monkey Vero cells. Conditions: read-out: Ratio IC50. The series is classed as toxicity.
Series [7] deals with Trypanosoma cruzi. The series can be described thus: Inhibition of PFK in Trypanosoma cruzi IRHOD/CO/2008/SN3 epimastigotes assessed as change in succinate excretion at IC25 after 96 hrs by 1H NMR analysis relative to control. On the set-up: scale not given: the % may be the effect or the level left. The method in brief: (§1)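 SN3 epimastigotes (starting at 5 × 10⁵ cells/mL) were incubated with compound for 96 h at 28 °C, alongside drug-free control cultures. Cells were pelleted at 400 g for 10 min. Excreted end products in the supernatant were identified and quantified by ¹H NMR against a DSS reference signal, and compared with the controls.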

Series [8] concerns Trypanosoma cruzi. The series can be described thus: Inhibition of PFK in Trypanosoma cruzi IRHOD/CO/2008/SN3 epimastigotes assessed as change in pyruvate excretion at IC25 after 96 hrs by 1H NMR analysis relative to control. The arrangement: scale not given: the % may be the effect or the level left. The method in brief: as §1
Series [9] concerns Trypanosoma cruzi. Kind of series: Inhibition of PFK in Trypanosoma cruzi IRHOD/CO/2008/SN3 epimastigotes assessed as change in acetate excretion at IC25 after 96 hrs by 1H NMR analysis relative to control. On the set-up: scale not given: the % may be the effect or the level left. An outline of the steps:
as §1

The subject of series [10] is Trypanosoma cruzi. Kind of series: Inhibition of PFK in Trypanosoma cruzi IRHOD/CO/2008/SN3 epimastigotes assessed as change in L-alanine excretion at IC25 after 96 hrs by 1H NMR analysis relative to control. On the set-up: scale not given: the % may be the effect or the level left. An outline of the steps:
as §1

Series [11] relates to Trypanosoma cruzi. The series can be described thus: Inhibition of PFK in Trypanosoma cruzi IRHOD/CO/2008/SN3 epimastigotes assessed as change in D-lactate excretion at IC25 after 96 hrs by 1H NMR analysis relative to control. The arrangement: scale not given: the % may be the effect or the level left. An outline of the steps: as §1
Series [12] relates to Trypanosoma cruzi. The series can be described thus: Potency index, ratio benznidazole IC50 to test compound IC50 for anti-trypanosomal activity against Trypanosoma cruzi IRHOD/CO/2008/SN3 amastigotes infected in African green monkey Vero cells. It is filed as functional. An outline of the steps:
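Vero cells were grown in RPMI with 10% inactivated FBS at 37 °C in 5% CO2. They were seeded at 1 × 10⁴ cells/well on coverslips, cultured for 2 days, then infected with metacyclic T. cruzi at 10:1 for 24 h and washed. Compounds at 1, 10, 25 and 50 were added for 72 h. Amastigotes in methanol-fixed, Giemsa-stained preparations were counted against untreated cultures.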

With `O=[N+]([O-])c1ccccc1S(=O)(=O)n1cnc2ccccc21`, the IC50 in the series on Trypanosoma cruzi [1] was found to be 5.5 µM; in the series with Vero it was 120 µM. For the same molecule, the selectivity ratio in [2] worked out at 22. Further, the “Ratio IC50” value with Trypanosoma cruzi [3] was 3 - 5. The molecule also returned a pIC50 in series [4] of 3.74.

With `O=[N+]([O-])c1cccc(S(=O)(=O)n2cnc3ccccc32)c1`, the IC50 in the series with Trypanosoma cruzi [1] was determined as 4.6 µM; in the series with Trypanosoma cruzi [5] it was 15.9 µM; with Vero, 648 µM. Besides, the selectivity ratio in [2] is 141; in [6], 40.6. The “Ratio IC50” value in the series on Trypanosoma cruzi [3] was 3 - 5. Besides, the Activity with Trypanosoma cruzi [7] is -33.2%; in the series on Trypanosoma cruzi [8], -30.2%; in the series with Trypanosoma cruzi [9], -16.6%; with Trypanosoma cruzi [10], -22.7%; in the series with Trypanosoma cruzi [11], -3.97%. This molecule gave a pIC50 in series [4] of 3.66.

Turning to `O=[N+]([O-])c1ccc(S(=O)(=O)n2cnc3ccccc32)cc1`, the IC50 came out at 2.6 µM with Trypanosoma cruzi [1] and 347 µM with Vero. Also, in series [2], the selectivity ratio stood at 135. In the series on Trypanosoma cruzi [3], the “Ratio IC50” value was 3 - 5. In series [4], this molecule gave a pIC50 of 3.41.

`Cc1cc(C)c(C)c(S(=O)(=O)n2cnc3ccccc32)c1C`: the IC50 in the series on Trypanosoma cruzi [1] came to 2.2 µM; in the series with Trypanosoma cruzi [5] it was 19 µM; with Vero, 205 µM. Further, the selectivity ratio turned out to be 91.7 in [2] and 10.8 in series [6]. Further, the “Ratio IC50” value in the series on Trypanosoma cruzi [3] is listed as 3 - 5. Also, the Activity was -7.22% in the series on Trypanosoma cruzi [7]; 10.9% with Trypanosoma cruzi [8]; 12% in the series with Trypanosoma cruzi [9]; 10.4% with Trypanosoma cruzi [10]; 26.4% in the series with Trypanosoma cruzi [11]. Further, the pIC50 in series [4] was determined as 3.34.

As to `CC(=O)Nc1ccc(S(=O)(=O)n2cnc3ccccc32)cc1`, the IC50 in the series on Trypanosoma cruzi [1] is 7.2 µM; in the series on Trypanosoma cruzi [5] it was 10.1 µM; in the series with Vero, 468 µM. The selectivity ratio worked out at 65.4 in [2] and 45.9 in [6]. For the same molecule, the “Ratio IC50” value with Trypanosoma cruzi [12] is recorded as 2. Besides, the Activity with Trypanosoma cruzi [7] was 28.3%; with Trypanosoma cruzi [8] it was 2.38%; with Trypanosoma cruzi [9], 12.3%; in the series on Trypanosoma cruzi [10] it was 6.8%; in the series on Trypanosoma cruzi [11], 25.5%. In series [4], this molecule yielded a pIC50 of 3.86.

With `CC(C)(C)c1ccc(S(=O)(=O)n2cnc3ccccc32)cc1`, the values for the IC50 in the series on Trypanosoma cruzi [1] and in the series with Vero were 3 µM and 68.5 µM, respectively. Further, the selectivity ratio in series [2] worked out at 22.5. The “Ratio IC50” value with Trypanosoma cruzi [3] is reported as 3 - 5. In [4], this molecule returned a pIC50 of 3.48.

With `O=S(=O)(c1ccc(C(F)(F)F)cc1)n1cnc2ccccc21`, the IC50 in the series with Trypanosoma cruzi [1] was 6.2 µM; with Trypanosoma cruzi [5], 24 µM; in the series on Vero, 460 µM. The results for the selectivity ratio in [2] and in series [6] were 74.8 and 19.2, respectively. The Activity in the series with Trypanosoma cruzi [7] is -7.22%; in the series on Trypanosoma cruzi [8], 10.6%; in the series on Trypanosoma cruzi [9] it was 11.8%; in the series on Trypanosoma cruzi [10], 9.92%; in the series on Trypanosoma cruzi [11], 25.8%. Besides, the pIC50 in series [4] came out at 3.79.

Take `O=S(=O)(c1ccccc1)n1cnc2ccccc21`: the IC50 in the series on Trypanosoma cruzi [1] was 9 µM; with Trypanosoma cruzi [5] it was 37.3 µM; in the series on Vero, 1770 µM. The values for the selectivity ratio in series [2] and in series [6] were 196 and 47.3, respectively. The Activity with Trypanosoma cruzi [7] was -16%; with Trypanosoma cruzi [8], -13.4%; in the series on Trypanosoma cruzi [9], 3.31%; with Trypanosoma cruzi [10], -3.24%; in the series with Trypanosoma cruzi [11], 16.4%. The molecule further returned a pIC50 in series [4] of 3.95.
